{
  "source": "ChEMBL document CHEMBL3421533",
  "about": "“The Discovery of Orally Bioavailable Tyrosine Threonine Kinase (TTK) Inhibitors: 3-(4-(heterocyclyl)phenyl)-1H-indazole-5-carboxamides as Anticancer Agents” (J Med Chem, 2015)",
  "key": {"T47D": {"tested_on": "T47D", "test": "Cytotoxicity against human T47D cells after 5 days by sulforhodamine B assay", "assay_type": "functional", "settings": "120 h", "in_short": "(§1)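 Cancer lines were seeded at 800–6000 cells per well according to growth rate, 24 h before compound overlay. After culture, cells were fixed in situ and stained with sulforhodamine B. GI50 values were derived by curve fitting.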"}, "[1]": {"test": "AUCinfinity in athymic CD1 nude mouse at 10 mg/kg, po by LC-MS/MS analysis", "assay_type": "ADME, organism-based, Plasma", "set-up": "time infinity, dose 10 mg/kg, route oral", "settings": "athymic CD1 nude, plasma"}, "[2]": {"test": "Antitumor activity against human HCT116 cells xenografted in athymic CD1 nude mouse assessed as tumor growth inhibition at 23 mg/kg, po qd administered for 21 days measured 3 times per week during compound dosing relative to vehicle-treated control", "assay_type": "functional", "settings": "HCT-116, 504 h, read-out: TGI", "in_short": "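HCT116 cells (5 million) were injected subcutaneously into the right flank of 6–8 week old female athymic CD-1 nude mice. At a mean tumor volume of 80–120 mm³, mice were randomized (n = 8). Dosing was oral, daily for 21 days, in 10% NMP/40% PEG400/50% DI water, at the MTD and ~2/3 MTD. Tumors were measured three times weekly, volume x²y/2, and TGI was taken against vehicle.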"}, "Mus musculus": {"tested_on": "Mus musculus", "test": "Toxicity in po dosed CD-1 nude mouse assessed as signs of overt toxicity administered as qd for 21 days", "assay_type": "organism-based", "settings": "in vivo, 504 h", "in_short": "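Female nude mice bearing subcutaneous tumors (80–120 mm³ at randomization) received vehicle (10% NMP/40% PEG400/50% water) or compound by daily oral dosing for 21 days. Doses were the MTD and ~2/3 MTD. Body weight and tumor volume were measured three times weekly. The MTD criterion (n = 3) was no body-weight loss over 20% and not moribund.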"}, "[3]": {"test": "Cytotoxicity against human SKOV3 cells after 5 days by sulforhodamine B assay", "assay_type": "functional", "settings": "SK-OV-3, 120 h", "in_short": "as §1"}, "[4]": {"test": "Oral bioavailability in dog", "assay_type": "ADME, organism-based, Canis lupus familiaris", "settings": "in vivo"}, "[5]": {"test": "Plasma protein binding in dog", "assay_type": "ADME, cell-free, Canis lupus familiaris", "settings": "read-out: PPB (converted)"}, "[6]": {"test": "Cytotoxicity against human OV90 cells after 5 days by sulforhodamine B assay", "assay_type": "functional", "settings": "OV-90, 120 h", "in_short": "as §1"}, "[7]": {"test": "Half life in human liver microsomes at 1 uM by LC-MS analysis", "assay_type": "ADME"}, "[8]": {"test": "Cytotoxicity against human TOV21G cells after 5 days by sulforhodamine B assay", "assay_type": "functional", "settings": "120 h", "in_short": "as §1"}, "[9]": {"test": "Cytotoxicity against human SKBR3 cells after 5 days by sulforhodamine B assay", "assay_type": "functional", "settings": "SK-BR-3, 120 h", "in_short": "as §1"}, "[10]": {"test": "Oral bioavailability in Sprague-Dawley rat at 5 mg/kg by LC-MS/MS analysis", "assay_type": "ADME, organism-based", "settings": "in vivo"}, "[11]": {"test": "Cmax in athymic CD1 nude mouse at 10 mg/kg, po by LC-MS/MS analysis", "assay_type": "ADME, organism-based", "set-up": "dose 10 mg/kg, route oral", "settings": "athymic CD1 nude, in vivo"}, "SK-MEL-28": {"tested_on": "SK-MEL-28", "test": "Cytotoxicity against human SK-MEL-28 cells after 5 days by sulforhodamine B assay", "assay_type": "functional", "settings": "SK-MEL-28, 120 h", "in_short": "as §1"}, "[12]": {"test": "Plasma protein binding in human", "assay_type": "ADME, cell-free", "settings": "read-out: PPB (converted)"}, "[13]": {"target": "T1, Dual specificity protein kinase TTK (Homo sapiens, UniProt P33981)", "T1 sequence (P33981 whole entry)": "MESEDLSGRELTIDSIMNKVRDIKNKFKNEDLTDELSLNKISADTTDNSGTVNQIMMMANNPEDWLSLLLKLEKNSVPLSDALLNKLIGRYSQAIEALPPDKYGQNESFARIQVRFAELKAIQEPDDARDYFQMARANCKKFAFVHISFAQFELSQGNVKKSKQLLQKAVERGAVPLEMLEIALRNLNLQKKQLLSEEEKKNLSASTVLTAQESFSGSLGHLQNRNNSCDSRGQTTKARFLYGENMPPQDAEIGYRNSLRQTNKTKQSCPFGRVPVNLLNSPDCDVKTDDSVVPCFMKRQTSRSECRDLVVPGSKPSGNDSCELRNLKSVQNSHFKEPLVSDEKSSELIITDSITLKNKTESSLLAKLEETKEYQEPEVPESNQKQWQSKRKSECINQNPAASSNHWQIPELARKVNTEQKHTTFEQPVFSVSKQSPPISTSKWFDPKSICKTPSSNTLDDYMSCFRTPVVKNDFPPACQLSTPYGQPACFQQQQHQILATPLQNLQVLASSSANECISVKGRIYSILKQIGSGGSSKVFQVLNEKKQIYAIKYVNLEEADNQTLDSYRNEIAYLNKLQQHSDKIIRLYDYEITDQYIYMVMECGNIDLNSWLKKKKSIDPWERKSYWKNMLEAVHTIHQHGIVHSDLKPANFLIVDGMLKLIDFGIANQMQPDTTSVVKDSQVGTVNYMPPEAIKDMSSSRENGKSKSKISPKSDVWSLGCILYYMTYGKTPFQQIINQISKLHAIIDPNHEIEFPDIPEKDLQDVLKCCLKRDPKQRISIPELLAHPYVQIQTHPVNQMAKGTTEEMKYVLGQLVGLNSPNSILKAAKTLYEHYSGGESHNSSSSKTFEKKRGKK", "test": "Inhibition of TTK (unknown origin) transfected in human HCT116 cells after 4 hrs by near infrared imager analysis", "assay_type": "cell-based, HCT-116", "in_short": "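HCT116 cells transfected with wild-type TTK were arrested with nocodazole (200 ng/mL, 17 h). They were pretreated with MG132 (15 μM, 30 min), then exposed to compound or DMSO for 4 h. Blots were probed for phospho-TTK (Thr12/Ser15), phospho-Aurora A (Thr288)/B (Thr232), TTK and GAPDH. Bands were quantified by near-infrared imaging, and EC50 was fitted.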"}, "[14]": {"target": "Muscle, skeletal receptor tyrosine-protein kinase (Homo sapiens, UniProt O15146)", "sequence (O15146 whole entry)": "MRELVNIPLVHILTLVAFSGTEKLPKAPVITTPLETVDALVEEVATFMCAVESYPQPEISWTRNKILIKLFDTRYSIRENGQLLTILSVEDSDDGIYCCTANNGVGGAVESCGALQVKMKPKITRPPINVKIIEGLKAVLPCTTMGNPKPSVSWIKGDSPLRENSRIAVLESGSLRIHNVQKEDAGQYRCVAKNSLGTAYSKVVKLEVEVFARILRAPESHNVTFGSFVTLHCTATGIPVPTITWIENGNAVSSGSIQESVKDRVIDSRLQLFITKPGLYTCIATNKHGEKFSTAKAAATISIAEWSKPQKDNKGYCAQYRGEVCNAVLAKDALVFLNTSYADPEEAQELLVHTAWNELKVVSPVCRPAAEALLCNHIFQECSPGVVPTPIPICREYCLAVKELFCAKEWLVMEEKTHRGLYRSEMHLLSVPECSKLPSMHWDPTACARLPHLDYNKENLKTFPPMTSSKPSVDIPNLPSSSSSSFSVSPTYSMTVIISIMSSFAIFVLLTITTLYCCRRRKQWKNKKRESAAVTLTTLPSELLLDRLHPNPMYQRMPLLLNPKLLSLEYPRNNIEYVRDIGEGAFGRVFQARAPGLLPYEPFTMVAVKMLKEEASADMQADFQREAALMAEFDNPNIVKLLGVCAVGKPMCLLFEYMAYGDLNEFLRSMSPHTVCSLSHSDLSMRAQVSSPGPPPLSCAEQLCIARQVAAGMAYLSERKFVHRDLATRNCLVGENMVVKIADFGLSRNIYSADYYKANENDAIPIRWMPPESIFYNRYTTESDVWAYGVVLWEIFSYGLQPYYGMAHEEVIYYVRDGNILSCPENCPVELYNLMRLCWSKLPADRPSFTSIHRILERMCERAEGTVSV", "test": "Inhibition of human MuSK by millipore radiometric assay", "in_short": "(§2)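 Radiometric profiling against a 278-kinase panel was done with ATP at Km. Half-maximal inhibitory concentrations were then determined for the kinases most inhibited.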"}, "[15]": {"test": "Plasma protein binding in rat", "assay_type": "ADME, cell-free", "settings": "read-out: PPB (converted)"}, "[16]": {"test": "Half life in iv dosed dog", "assay_type": "ADME, organism-based, Canis lupus familiaris", "settings": "in vivo"}, "COLO 205": {"tested_on": "COLO 205", "test": "Cytotoxicity against human COLO205 cells after 5 days by sulforhodamine B assay", "assay_type": "functional", "settings": "COLO 205, 120 h", "in_short": "as §1"}, "[17]": {"test": "Cytotoxicity against human HCT116 cells after 5 days by sulforhodamine B assay", "assay_type": "functional, HCT-116", "in_short": "as §1"}, "[18]": {"test": "Clearance in Sprague-Dawley rat at 1 mg/kg, iv by LC-MS/MS analysis", "assay_type": "ADME, organism-based", "set-up": "dose 1 mg/kg, route intravenous", "settings": "in vivo"}, "[19]": {"target": "Maternal embryonic leucine zipper kinase (Homo sapiens, UniProt Q14680)", "sequence (Q14680 whole entry)": "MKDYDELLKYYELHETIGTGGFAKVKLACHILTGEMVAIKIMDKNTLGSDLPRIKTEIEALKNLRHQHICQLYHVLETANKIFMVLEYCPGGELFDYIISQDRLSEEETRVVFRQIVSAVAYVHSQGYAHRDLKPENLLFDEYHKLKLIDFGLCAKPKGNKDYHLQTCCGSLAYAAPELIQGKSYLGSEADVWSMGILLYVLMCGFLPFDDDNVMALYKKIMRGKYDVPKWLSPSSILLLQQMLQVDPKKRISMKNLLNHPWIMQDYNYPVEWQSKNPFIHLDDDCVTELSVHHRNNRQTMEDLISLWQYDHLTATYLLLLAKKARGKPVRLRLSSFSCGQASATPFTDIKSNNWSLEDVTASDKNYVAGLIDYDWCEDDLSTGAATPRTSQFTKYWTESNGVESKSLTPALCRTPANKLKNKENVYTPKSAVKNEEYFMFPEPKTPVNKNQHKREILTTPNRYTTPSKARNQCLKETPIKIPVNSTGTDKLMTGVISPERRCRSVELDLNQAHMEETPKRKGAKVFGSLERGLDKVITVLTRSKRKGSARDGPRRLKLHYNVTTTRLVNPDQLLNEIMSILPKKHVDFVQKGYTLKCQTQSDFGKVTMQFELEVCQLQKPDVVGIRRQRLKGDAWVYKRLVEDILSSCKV", "test": "Inhibition of human MELK by millipore radiometric assay", "in_short": "as §2"}},
  "note": "pEC50, pIC50: −log10 of the molar value.",
  "data": [
    {"smiles": "O=C(N[C@@H](c1ccccn1)C1CC1)c1ccc2[nH]nc(-c3ccc(N4[C@H]5CC[C@H]4CC(O)C5)cc3)c2c1", "note": "(stereo in doubt; 75)", "values": [
      {"measurement": "GI50", "setting": "T47D", "result": 20, "unit": "nM"},
      {"measurement": "AUC(0-inf)", "setting": "[1]", "result": 3000, "unit": "ng·h/mL"},
      {"measurement": "inhibition in vivo at 23 mg/kg", "setting": "[2]", "result": 55, "unit": "%"},
      {"measurement": "Activity", "setting": "Mus musculus", "result": "Non-toxic"},
      {"measurement": "GI50", "setting": "[3]", "result": 17, "unit": "nM"},
      {"measurement": "bioavailability", "setting": "[4]", "result": 43, "unit": "%"},
      {"measurement": "fraction unbound", "setting": "[5]", "result": 0.114},
      {"measurement": "GI50", "setting": "[6]", "result": 30, "unit": "nM"},
      {"measurement": "half-life at 1 µM", "setting": "[7]", "result": "> 60", "unit": "min"},
      {"measurement": "GI50", "setting": "[8]", "result": 16, "unit": "nM"},
      {"measurement": "GI50", "setting": "[9]", "result": 8, "unit": "nM"},
      {"measurement": "bioavailability", "setting": "[10]", "result": 44, "unit": "%"},
      {"measurement": "Cmax", "setting": "[11]", "result": 2000, "unit": "ng/mL"},
      {"measurement": "GI50", "setting": "SK-MEL-28", "result": 210, "unit": "nM"},
      {"measurement": "fraction unbound", "setting": "[12]", "result": 0.022},
      {"measurement": "pEC50", "setting": "[13]", "result": 7.85},
      {"measurement": "pIC50", "setting": "[14]", "result": 6.16},
      {"measurement": "fraction unbound", "setting": "[15]", "result": 0.069},
      {"measurement": "half-life", "setting": "[16]", "result": 72, "unit": "min"},
      {"measurement": "GI50", "setting": "COLO 205", "result": 60, "unit": "nM"},
      {"measurement": "GI50", "setting": "[17]", "result": 17, "unit": "nM"},
      {"measurement": "clearance", "setting": "[18]", "result": 66, "unit": "mL/min/kg"},
      {"measurement": "pIC50", "setting": "[19]", "result": 6.80}
    ]}
  ]
}
